A selection: hits, their analogues and other compounds. The true share with any hit is near 2.6%.
UCH37 DUB inh: blocks the human deubiquitinase UCH37; Q9Y5K5; purified proteasome/UCH37, Ub-AMC cleavage fluorescence; inhibition, % (test concentration not listed); 330,000 tested, 0.33% active;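 active = mean inhibition over replicate wells above about 20%, limit read from the data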;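 also: 0% = compound-free wells with enzyme and 100% = wells lacking proteasome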
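assay system = human UCH37 enzyme supplied as purified proteasome complex | amount = proteasome at 0.15 nM in the dispensed enzyme solution | schedule = 30 min compound-proteasome preincubation then 25 min substrate reaction, room temperature | measured by = fluorescence, ex 355 nm, em 460 nm | benchmarks = no-proteasome wells (full inhibition) and compound-free wells (no inhibition)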
NSD2 HMT inh: NSD2 (human) methyltransferase inhibition; NSD2 peptide methylation, AlphaScreen, 120 min; inhibition, % at 12.5 µM; 310,000 tested, 0.54% active; in the data active = inhibition above about 50%
FGF22 binding: FGF22 (human) thermal shift binding | Q9HCT0 | recombinant FGF22 thermal shift, SYPRO orange fluorescence; percent of sucrose octasulfate shift, DMSO zero | activity (Tm shift, normalised), % at 9.99 µM | 340,000 tested, 1.5% active | AID 651658;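 active = mean Tm shift, scaled 0 neutral to 100 positive control, at about 1.3% or above, every replicate too, limit read from the data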
Casp6 inh: caspase-6 (human) enzyme inhibition; P55212; purified caspase-6, Z-VEID-R110 cleavage fluorescence; inhibition, % at 12.5 µM; 350,000 tested, 0.53% active; AID 686996;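 active = mean inhibition across replicates at least about 35%, with every replicate also reaching that limit, limit read from the data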;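 also: 0% = median of neutral control wells and 100% = no fluorescence left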
Target sequence (P55212 24-179 limits assumed): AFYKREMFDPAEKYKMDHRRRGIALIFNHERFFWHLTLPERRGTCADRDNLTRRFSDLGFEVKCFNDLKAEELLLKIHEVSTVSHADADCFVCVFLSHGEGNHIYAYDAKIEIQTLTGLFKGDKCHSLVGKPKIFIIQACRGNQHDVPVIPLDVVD
Target sequence (P55212 194-293 limits assumed): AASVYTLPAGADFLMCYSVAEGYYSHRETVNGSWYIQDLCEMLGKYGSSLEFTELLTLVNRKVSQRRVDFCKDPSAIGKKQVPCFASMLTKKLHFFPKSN
SIRT5 inh: blocks human SIRT5 desuccinylation of peptide | Q9NXA8 | Purified SirT5, succinyl-peptide AMC, trypsin-coupled fluorescence | inhibition, % at 15 µM | 330,000 tested, 1.1% active | AID 652115; in the data active = inhibition above about 15%
Target sequence (Q9NXA8 whole entry, looked up): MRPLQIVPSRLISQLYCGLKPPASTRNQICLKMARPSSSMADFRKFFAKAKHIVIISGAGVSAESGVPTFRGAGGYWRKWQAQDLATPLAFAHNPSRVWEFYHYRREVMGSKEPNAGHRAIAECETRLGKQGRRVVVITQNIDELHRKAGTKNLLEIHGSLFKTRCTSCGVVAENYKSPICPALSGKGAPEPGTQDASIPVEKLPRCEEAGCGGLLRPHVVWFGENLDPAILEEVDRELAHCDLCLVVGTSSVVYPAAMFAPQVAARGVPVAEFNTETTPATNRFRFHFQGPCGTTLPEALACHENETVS
* marks the source's active call; other numbers are inactive results; x = no result shown.

SMILES | UCH37 DUB inh | NSD2 HMT inh | FGF22 binding | Casp6 inh | SIRT5 inh
CCOCCCNC(=O)/C(C#N)=C/c1cc(C)c(O)c(C)c1 | 4.0 | -0.5 | 43.0* | -0.3 | 23.3*
O=C(NCC(c1ccco1)N1CCc2ccccc21)c1ccccc1 (configuration not stated) | 4.9 | 14.3 | x | 51.6* | -3.5
Cc1ccc(/C=C(\C#N)C(=O)NC(C)C)o1 | 11.8 | -0.9 | -0.1 | 7.3 | -2.9
CO[C@@H]1CN(C)C(=O)c2cc(NC(=O)C3CC3)ccc2OC[C@H](C)N(Cc2cncnc2)C[C@@H]1C | x | x | 0.0 | -2.1 | 1.7
C=CCc1ccccc1OCC(=O)NN=Cc1ccccc1OCC | 3.5 | x | x | x | x
O=C(O)CCC(=O)N1N=C(c2ccco2)CC1c1ccco1 (configuration not stated) | -0.4 | 5.2 | 0.0 | 41.1* | 3.3
C[C@H]1CN([C@@H](C)CO)C(=O)c2c(c3ccccc3n2C)-c2ccccc2CO[C@@H]1CN(C)Cc1cccc(F)c1 | x | x | x | -0.7 | 17.9*
COc1ccc(-c2csc(/C(C#N)=C\c3ccc(OC)c([N+](=O)[O-])c3)n2)cc1 | -7.2 | -0.9 | x | x | x
CCOC(=O)[C@]12CCCC=C1N(Cc1ccc(Cl)cc1Cl)C(=O)[C@H](CC(=O)NCc1cccc(C(F)(F)F)c1)C2 | x | x | 0.9 | -0.5 | 1.5
COCC#Cc1ccc2c(c1)O[C@H](CN(C)C(=O)NC(C)C)[C@H](C)CN([C@@H](C)CO)S2(=O)=O | x | x | 0.2 | -0.8 | 3.9
CC1CCCCN1C(=O)COC(=O)Cc1c[nH]c2ccccc12 (configuration not stated) | 1.6 | -1.2 | 43.1* | -3.0 | x
C[C@H](CO)N1C[C@H](C)[C@H](CN(C)C(=O)c2ccccc2)Oc2cc(Br)ccc2S1(=O)=O | x | x | -0.1 | -1.9 | -2.9
CC1CN(S(=O)(=O)c2cccc(C(=O)NCCc3ccc(S(N)(=O)=O)cc3)c2)CC(C)O1 (configuration not stated) | -0.6 | -0.2 | 43.1* | 4.5 | x
CCC(=O)N1[C@@H]2c3cccc(=O)n3C[C@H]1[C@H](CO)[C@H]2C(=O)NC1CCCCC1 | x | x | x | 1.6 | -0.7
C[C@@H]1CN([C@@H](C)CO)C(=O)c2cc(-c3cccnc3)cnc2O[C@H]1CN(C)C(=O)Nc1ccc2c(c1)OCO2 | x | x | 0.0 | -3.0 | 32.3*
CC1CCN(C(=O)COC(=O)/C=C/c2ccco2)CC1 | 5.1 | 14.5 | -0.1 | 48.8* | -3.9
CCCC(=O)N1CC2(C1)CN(C(=O)Cc1ccccn1)[C@@H](CO)c1[nH]c3cc(OC)ccc3c12 | x | x | -0.3 | 6.5 | x
O=C(c1ccc(OC2CCN(Cc3ccccc3O)CC2)cc1)N1CCCCC1 | 4.1 | 12.2 | 0.0 | -2.8 | -0.1
Cc1ccc(S(=O)(=O)Nc2ccc3c(c2)C(=O)N([C@@H](C)CO)C[C@H](C)[C@@H](CN(C)S(=O)(=O)c2ccccc2)OCCCC[C@@H](C)O3)cc1 | x | x | x | 0.4 | 19.3*
CC1CN(CCOCCSc2ccccc2)CC(C)O1 (configuration not stated) | -0.6 | -5.0 | 43.4* | -1.6 | -3.2
CCCn1c(NCc2ccc3c(c2)OCO3)nc2ccccc21 | 4.1 | 2.0 | 0.1 | 1.1 | 0.1
CCS(=O)(=O)Nc1ccc2c(c1)C(=O)N(C)C[C@@H](OC)[C@@H](C)CN(Cc1ccccn1)[C@H](C)CO2 | x | x | -0.1 | 2.3 | -9.0
COc1ccccc1C1C2=C(N=c3s/c(=C/c4cccc(OCC(=O)O)c4)c(=O)n31)c1ccccc1CC2 (configuration not stated) | x | 7.1 | -0.4 | 37.9* | 9.5
C[C@@H]1CN([C@H](C)CO)S(=O)(=O)c2ccc(C3=CCCC3)cc2O[C@@H]1CN(C)S(=O)(=O)c1ccc(F)cc1 | x | x | -0.2 | -1.1 | -0.1
Cn1c(SCCOc2ccccc2Cl)nnc1-c1ccncc1 | 0.0 | -3.0 | x | 35.1* | -2.7
SMILES | UCH37 DUB inh | NSD2 HMT inh | FGF22 binding | Casp6 inh | SIRT5 inh
COC(=O)c1ccccc1-c1ccc(/C=N/NC(N)=O)o1 | x | -2.6 | 2.9* | -5.3 | 2.3
CCN(CC)CCCN1C(=O)CSC1c1ccc([N+](=O)[O-])cc1 (configuration not stated) | 4.0 | 19.4 | 43.4* | -2.4 | 0.4
O=C(c1ccc(NS(=O)(=O)c2cccc3cccnc23)cc1)N1CCCCC1 | 3.7 | 6.1 | 43.7* | x | -0.5
COc1ccccc1NC(=O)N(C)C[C@@H]1Oc2ncc(C#CCN(C)C)cc2C(=O)N([C@@H](C)CO)C[C@H]1C | x | x | 0.9 | 13.3 | 0.1
CNC(=O)CN1C(=O)c2cccc3cccc1c23 | -5.7 | 0.6 | x | x | x
O=C(NP(=O)(N1CCCC1)N1CCCC1)C1=C(N2CCOCC2)/C(=C/c2cccc([N+](=O)[O-])c2)CC1 | 2.8 | 5.1 | 44.4* | 7.2 | 2.2
COCC(=O)Nc1ccc2c(c1)[C@H]1C[C@@H](CC(=O)NCc3ccccn3)O[C@@H](CO)[C@H]1O2 | x | x | 0.5 | 1.1 | 2.4
CCOC(=O)CSc1nc(C)c2cc(C)c(C)cc2n1 | 3.8 | -4.5 | 42.2 | -2.8 | 16.7*
C/C(N)=C(/C#N)C(=O)CSc1nnc(Nc2c(C)cccc2C)s1 | 5.0 | 1.4 | 42.9* | 7.3 | x
CCOc1cc(C=Nn2cnnc2)c(Br)cc1O | 7.0 | x | x | x | x
COc1ccc(S(=O)(=O)Nc2ccc3c(c2)C(=O)N([C@@H](C)CO)C[C@@H](C)[C@H](CN(C)S(=O)(=O)c2ccc(Cl)cc2)OCCCC[C@@H](C)O3)cc1 | x | x | 0.0 | 0.8 | 15.6*
COCCNC(=O)[C@H]1[C@H](CO)[C@H]2Cn3c(ccc(-c4cccc(F)c4)c3=O)[C@@H]1N2C(=O)NC(C)C | x | x | -0.1 | 4.2 | -32.0
Cc1ccc(S(=O)(=O)N/N=C/c2cc([N+](=O)[O-])ccc2O)cc1[N+](=O)[O-] | x | 5.7 | 43.6* | 7.1 | 0.7
O=C(NC1CCC1)[C@H]1[C@H](CO)[C@H]2Cn3c(ccc(-c4ccccc4F)c3=O)[C@@H]1N2C(=O)CC1CC1 | x | x | -0.1 | -0.4 | 10.3
CC1(C)NC(=O)N(CCCCOc2ccc(Cl)cc2C=O)C1=O | -34.9 | -4.5 | 43.1* | -0.3 | -2.4
CCOn1c(=O)c(-c2ccc(C)cc2)[n+]([O-])c2ccccc21 | 2.6 | -5.0 | -0.2 | -1.7 | -1.9
Cc1cc(C)c2c(CN3CCOCC3)cc(=O)oc2c1 | 6.2 | -4.9 | 0.0 | -0.1 | 29.7*
C[C@H]1CCCCO[C@@H](CN(C)S(=O)(=O)c2ccccc2)[C@@H](C)CN([C@@H](C)CO)C(=O)c2cc(NC(=O)Nc3ccc(C(F)(F)F)cc3)ccc2O1 | x | x | 0.0 | -2.0 | 3.7
Cc1ccc(-c2csc(/C(C#N)=C/Nc3ccccc3SC(F)(F)F)n2)cc1 | 3.8 | -2.6 | -0.1 | -2.2 | 0.4
Nc1cc(C(=O)OCC(=O)NCc2ccc(F)cc2)ccc1Cl | -2.4 | 0.8 | 44.0* | -3.2 | -4.1
N#Cc1c(N=Cc2ccco2)oc(-c2ccccc2)c1-c1ccccc1 | 2.1 | x | x | x | x
Cc1cc(CN2CCCC(CO)(Cc3cccc(Cl)c3)C2)n[nH]1 (configuration not stated) | 2.2 | 0.8 | 43.5* | 1.5 | -3.1
CC(C)(C)OC(=O)NN=Cc1cccnc1 | 1.6 | x | x | x | x
COc1ccc(S(=O)(=O)N[C@H]2C=C[C@@H](CC(=O)NCCc3ccccc3)O[C@@H]2CO)cc1 | x | x | 0.0 | 1.0 | 0.2
Fc1cccc(NC(=S)NCCc2ccccc2)c1 | 2.0 | -0.1 | 1.7* | -0.2 | -3.8
O=c1oc2ccccc2c(O)c1C=Nc1ccccn1 | 2.8 | x | x | x | x
COc1ccc(NC(=O)/C=C/c2ccc(Br)o2)cn1 | 6.7 | x | 1.2 | 3.8 | 33.8*
C[C@@H]1CN([C@@H](C)CO)S(=O)(=O)c2ccc(C#CC3CCCCC3)cc2O[C@H]1CN(C)Cc1cccnc1 | x | x | 0.0 | x | 13.1
CCCNC(=O)Nc1ccc2c(c1)OC[C@@H](C)N(Cc1cncnc1)C[C@H](C)[C@@H](OC)CN(C)C2=O | x | x | 0.6 | -2.4 | -9.7

Screens (PubChem BioAssay)
